Reference: publication PMC2813064 (Bioconjugate chemistry, 2010)
“Also recorded” adds a separate entry of the source.

Key:
[1] = Zeta potential of peptide-DNA polyplexes; type: physicochemical; conditions: positive (+ mV); peptide-DNA polyplex 0.5 nmol peptide per µg DNA, 5 mM Hepes, pH 7.4 (footnote), mean of ten measurements
Procedure, shortened: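 Polyplex was made in 5 mM Hepes at 30 µg/ml DNA with 15 nmol/ml peptide. Zeta potential was read on a ZetaPlus instrument straight after QELS particle sizing at a 90° scatter angle, as the mean of ten measurements.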

Erythrocytes = assay: RBC hemolysis assay; type: cell-based, mice; conditions: peptide DNA polyplexes (1.5 nmols and 7.5 µg pGL3), pH 7.4, Fig. 4C
Procedure, shortened: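 Erythrocytes from male ICR mouse heart blood (heparinized) were washed three times in 0.15 M PBS pH 7.4 and diluted to 1.5 × 10^8 cells/ml. 7.5 × 10^6 cells were added to the polyplexes (1.5 nmol peptide, 7.5 µg pGL3) in triplicate and held 1 h at 37°C, then filtered. Filtrate Abs410 nm was expressed against 100% lysis with water replacing PBS.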

CHO cells = assay: In vitro gene transfer; type: cell-based; conditions: 10 µg pGL3, luciferase at 24 hrs, Fig. 5
Procedure, shortened: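 Cells: CHO, 5 × 10^5 per 35 mm well, grown to about 50% confluency in MEM with 2 or 10% FBS, 1 mM sodium pyruvate and pen/strep. Polyplexes: peptide and pGL3 at 0.1–0.75 nmol peptide per µg DNA, in HBM (5 mM Hepes, 0.27 M mannitol, pH 7.5). Triplicate wells, 24 h. Luciferase RLU were converted to fmol by standard curve and normalized to mg protein (BCA).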

[2] = test system: HepG2, 3T3, and CHO cells; assay: In vitro gene transfer; type: cell-based; conditions: 0.5 nmol peptide per µg pGL3, 10 µg pGL3, luciferase at 24 hrs, Fig. 6
Procedure, shortened: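 Plating: HepG2, CHO or 3T3, 5 × 10^5 cells per 35 mm well, about 50% confluent. Transfection: 10 µg pGL3 polyplex (0.5 nmol peptide/µg DNA, 30 µg/ml DNA in 5 mM Hepes/0.27 M mannitol pH 7.5), added dropwise in triplicate for 24 h in MEM with 2 or 10% FBS. Read-out: lysate luciferase (0.5 mM D-luciferin injection, 10 s integration) as fmol per mg protein, mean ± SD of triplicates.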

Substance	Zeta Potential [1]	Hemolytic activity when combined with pGL3 (Erythrocytes)	Gene expression, fold greater than poly(Acr-Arg)4-Mal-melittin (CHO cells)	Gene transfer, fold lower than poly(Acr-Arg)2–4-SS-melittin [2]
(Acr-Arg)2-C-CWKKGIGAVLKVLTTGLPALISLIKRKRQQ (disulfide) [poly(Acr-Arg)2-SS-melittin]	25 ± 2.2 mV	–	–	–
(Acr-Arg)3-C-CWKKGIGAVLKVLTTGLPALISLIKRKRQQ (disulfide) [poly(Acr-Arg)3-SS-melittin]	29 ± 4.5 mV	–	–	–
(Acr-Arg)4-C-CWKKGIGAVLKVLTTGLPALISLIKRKRQQ (disulfide) [poly(Acr-Arg)4-SS-melittin]	29 ± 2.6 mV	completely neutralized; also recorded: non hemolytic	approximately 1000 fold	–
(CWKKGIGAVLKVLTTGLPALISLIKRKRQQ)2 (disulfide) [Dimeric-melittin]	–	–	–	10–100 fold
W(Lys(Ac)-Arg)4-C-CWKKGIGAVLKVLTTGLPALISLIKRKRQQ (disulfide) [poly(Lys(Ac)-Arg)4-SS-melittin]	20 ± 2.9 mV	–	–	–
